≈ marks a conversion by molar mass, not a printed value. Where “and” joins values, the source holds several entries; their conditions need not be identical. Identical values can stand only once.
Experiments:
[1] = tested on: mitochondrial permeability transition pore (mtPTP); assay: Calcium retention capacity; type: biochemical, mouse; settings: for CRC/CRC0: at 1.56 µM, average ±SEM, n≥3
[2] = tested on: mitochondrial permeability transition pore (mtPTP); assay: Mitochondrial swelling assay; type: biochemical, mouse; settings: for EC50: read-out: mitochondrial swelling EC50, isolated mouse liver mitochondria
[3] = HeLa cell viability assay; type: cell-based, human; settings: human, HeLa cells, with verapamil (20 µM) or CsH (2 µg/mL)
Method in brief: (§1)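 HeLa cells are grown in DMEM with 10% FBS at 37 °C and 5% CO2, seeded at 1×10^4 per well, and left to adhere for 6 h. They are then exposed for 24 h to a range of test compound concentrations or 1% DMSO vehicle, with 20 µM verapamil or 2 µg/mL CsH present. Relative viable cell number is read with the CellTiter 96 Aqueous One kit.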

[4] = tested on: HeLa cells; assay: HeLa cell viability assay; type: cell-based, human; settings: 24 h, CsH or verapamil present
Method in brief: as §1

[5] = target: human norepinephrine transporter (NET) (Homo sapiens, UniProt P23975); assay: Eurofins LeadProfilingScreen panel; type: binding; settings: read-out: inhibition of human norepinephrine transporter (NET)
human norepinephrine transporter (NET), sequence (P23975 whole entry): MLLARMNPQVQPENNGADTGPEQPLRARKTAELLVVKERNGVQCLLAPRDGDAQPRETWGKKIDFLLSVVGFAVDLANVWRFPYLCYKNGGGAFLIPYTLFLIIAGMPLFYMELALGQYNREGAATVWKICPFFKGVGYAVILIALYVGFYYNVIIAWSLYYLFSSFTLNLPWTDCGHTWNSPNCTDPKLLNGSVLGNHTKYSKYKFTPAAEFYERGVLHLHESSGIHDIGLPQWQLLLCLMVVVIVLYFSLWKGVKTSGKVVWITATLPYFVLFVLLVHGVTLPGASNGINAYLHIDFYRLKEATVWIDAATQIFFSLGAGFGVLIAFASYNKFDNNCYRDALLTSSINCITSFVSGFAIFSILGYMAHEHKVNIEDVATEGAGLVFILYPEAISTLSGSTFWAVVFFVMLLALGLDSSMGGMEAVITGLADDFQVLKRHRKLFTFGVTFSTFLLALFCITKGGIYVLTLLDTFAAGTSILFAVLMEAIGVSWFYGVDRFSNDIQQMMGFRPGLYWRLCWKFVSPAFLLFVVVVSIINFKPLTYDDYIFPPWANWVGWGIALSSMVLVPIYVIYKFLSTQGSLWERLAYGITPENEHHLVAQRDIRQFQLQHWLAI

[6] = target: T1, adenosine A3 (Homo sapiens, UniProt P0DMS8); assay: Eurofins LeadProfilingScreen panel; type: binding; settings: read-out: inhibition of adenosine A3
T1 sequence (P0DMS8 1-318): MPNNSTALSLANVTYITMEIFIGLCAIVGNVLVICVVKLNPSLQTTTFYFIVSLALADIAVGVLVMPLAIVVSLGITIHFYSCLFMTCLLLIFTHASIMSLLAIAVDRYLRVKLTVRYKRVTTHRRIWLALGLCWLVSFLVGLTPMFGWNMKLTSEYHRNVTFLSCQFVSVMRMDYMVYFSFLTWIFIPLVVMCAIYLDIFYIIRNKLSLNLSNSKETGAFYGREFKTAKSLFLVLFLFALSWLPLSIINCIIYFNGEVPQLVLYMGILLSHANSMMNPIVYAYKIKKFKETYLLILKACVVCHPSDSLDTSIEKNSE

[7] = tested on: other 66 targets in the panel (GPCRs, ion channels, transporters); assay: Eurofins LeadProfilingScreen panel, remaining targets; type: binding; settings: 10 µM
[8] = Aqueous solubility; type: physicochemical; settings: PBS
[9] = Plasma protein binding, human; type: in vitro ADME
[10] = Plasma protein binding, mouse; type: in vitro ADME
[11] = Plasma stability, human; type: in vitro ADME
[12] = Plasma stability, mouse; type: in vitro ADME
[13] = Microsomal stability, human liver microsomes; type: in vitro ADME
[14] = Microsomal stability, mouse liver microsomes; type: in vitro ADME
[15] = tested on: human mtPTP; assay: CRC of HeLa cells; type: cell-based
[16] = tested on: mitochondrial permeability transition pore (mtPTP); assay: Chemical activation of mtPTP; type: biochemical, mouse; settings: 1.56 µM; 10 µM Ca2+ plus PhAsO, diamide, Cu(OP)2 or NEM
[17] = tested on: isolated mouse liver mitochondria; assay: Oxygen consumption of isolated mouse liver mitochondria; type: biochemical
[18] = tested on: HeLa cells; assay: Oxygen consumption of HeLa cells; type: cell-based, human; settings: CsH present
Method in brief: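 HeLa monolayers are seeded at 3×10^4 per well in DMEM and cultured for 24 h. Medium is replaced by serum- and antibiotic-free unbuffered DMEM (pH 7.4) containing 2 µg/mL CsH or 20 µM verapamil. Oxygen consumption is measured on a Seahorse XF24 with sequential additions, and protein per well is quantified by BCA afterwards. Results are mean ± SD of a representative experiment, repeated four times.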

[19] = tested on: exon 9 col6a1 morphant zebrafish; assay: Zebrafish ColVI myopathy model, motor activity; type: in vivo; settings: 5 and 10 µM in fish water, added at 21 hpf
[20] = tested on: exon 9 col6a1 morphant zebrafish; assay: Zebrafish ColVI myopathy model, muscle birefringence; type: in vivo; settings: 48 hpf; 5 and 10 µM in fish water, added at 21 hpf; ANOVA p < 0.05
[21] = isolated mouse liver mitochondria

## COc1cc(NC(=O)c2cc(-c3cccc(O)c3)on2)cc(OC)c1OC [Compound 1, 5-(3-hydroxyphenyl)-N-(3,4,5-trimethoxyphenyl)isoxazole-3-carboxamide]
[1]; [21]
  CRC/CRC0: 1.18 −0.06

## Cc1c(Cl)cccc1NC(=O)c1cc(-c2ccc(F)c(O)c2)on1 [Compound 60, N-(3-Chloro-2-methylphenyl)-5-(4-fluoro-3-hydroxyphenyl)isoxazole-3-carboxamide]
[2]; 1.56 µM compound
  mtPTP opening (swelling) induced by 50 µM Ca2+ load: abolished
[1]; 1.56 µM compound, 20 µM Ca2+ pulses, solvent control 80
  Ca2+ load required for mtPTP opening: ~ 960 nmol (mg protein)^−1
[1]; [21]
  CRC/CRC0: 12.14±0.55 and 12.1 −0.6
  maximum CRC ratio relative to CsA-treated mitochondria: ~ 3 fold
[1]; concentration-response, Figure 4D trace a
  compound-to-solvent CRC ratio reached on augmenting the concentration: 15
[1]; various concentrations of 60 plus 2 µM CsA
  effect on CRC in combination with 2 µM CsA: synergistic
[3]
  CC50 at 24 h: 39.5 ± 4.65 µM
[4]
  concentration up to which not cytotoxic: 12.50 µM
[5]
  inhibition at 10 µM: 79%
[6]
  inhibition at 10 µM: 51%
[7]
  inhibition of the other 66 targets in the panel: ≤ 43%
[8]; pH 7.4
  Aqueous solubility: 16.1 µM
[8]; pH 7.4, aqueous buffer, Aqueous solubility
  solubility: 16 µM (≈ 5.55 µg/mL)
[9]
  fraction unbound: 0.11
  recovery: 76%
[10]
  fraction unbound: < 0.01
  recovery: 0%
[11]
  half-life: > 120 min
[12]
  half-life: < 30 min
[13]
  half-life: > 60 min
  microsomal CLint: < 116 µL/min/mg
[14]
  half-life: < 15 min
  microsomal CLint: > 462 µL/min/mg
[15]; 1.56 µM, 30 min
  CRC after treatment of intact HeLa cells, wash, then permeabilization: effective following treatment of intact human cells
[15]; increasing concentrations of 60
  CRC ratios of permeabilized HeLa cells: increased CRC ratios
[16]
  mtPTP transition from closed to open after chemical activators: prevented
[17]
  respiratory control ratios, FCCP-stimulated and oligomycin-insensitive respiration: No statistically significant differences
[18]
  FCCP-stimulated and oligomycin-insensitive respiration: No statistically significant differences
[19]
  motor function (spontaneous coiling events, touch-evoked response): dramatic improvement in motor function
[20]
  muscle birefringence (structural muscle defects): significant recovery of muscle defects

## Cc1ccc(Cl)cc1NC(=O)c1cc(-c2ccc(F)c(O)c2)on1 [Compound 63, N-(5-Chloro-2-methylphenyl)-5-(4-fluoro-3-hydroxyphenyl)isoxazole-3-carboxamide]
[1]; [21]
  CRC/CRC0: 15.21±1.26 and 15.2 −1.3

## COc1ccc(-c2cc(C(=O)Nc3cc(Cl)ccc3C)no2)cc1O [Compound 46, N-(5-Chloro-2-methylphenyl)-5-(3-hydroxy-4-methoxyphenyl)isoxazole-3-carboxamide]
[2]
  EC50: 0.0076 nM
[1]; [21]
  CRC/CRC0: 10.02±0.34
[3]
  CC50 at 24 h: > 50 µM

## COc1ccc(-c2cc(C(=O)Nc3cc(Cl)cnc3C)no2)cc1O [Compound 54, N-(5-Chloro-2-methylpyridin-3-yl)-5-(3-hydroxy-4-methoxyphenyl)isoxazole-3-carboxamide]
[2]
  EC50: 10 nM
[1]; [21]
  CRC/CRC0: 10.10±1.14 and 10.1 −1.1
[3]
  CC50 at 24 h: > 50 µM
